Data set [1] can be described thus: Inhibition of carboxylesterase (unknown origin) using 4-nitrophenyl acetate as substrate by UV-Vis spectrophotometer. Also noted: species or system Homo sapiens. In short, it runs like this: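 Read-out was 4-nitrophenol released by CaE hydrolysis of 1.0 mmol/L 4-nitrophenyl acetate, measured at 405 nm. Reactions ran in 100 mmol/L potassium phosphate buffer, pH 8.0, at 25 °C. CaE activity was taken as proportional to 4-nitrophenol concentration.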

Data set [2] concerns the target T1, Acetylcholinesterase (Homo sapiens, UniProt P22303). The experiment in a line: Inhibition of acetylcholinesterase (unknown origin) using acetylthiocholine iodide as substrate after 25 mins by Ellmann method. In short, it runs like this: (§1)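 Modified Ellman assay, triplicate. Compounds dissolved in Tween 80, diluted with water to five concentrations. Mix: enzyme […], substrate (acetylthiocholine iodide or butyrylthiocholine iodide) and test compound in phosphoric acid buffer, pH 8.0, 0.1 mol/L. Incubated 25 min at 30 °C, then terminated. IC50 reported as mean ± SD of three experiments.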
For orientation: In Ellman's method for cholinesterases, released thiocholine reacts with DTNB.

The target in a further data set is Cholinesterase (Homo sapiens, UniProt P06276). The experiment in a line: Inhibition of butyrylcholinesterase (unknown origin) using butyrylthiocholine iodide as substrate after 25 mins by Ellmann method. In short, it runs like this: as §1
The next data set is filed under the species Homo sapiens. Description: Selectivity index, ratio of IC50 for butyrylcholinesterase (unknown origin) to IC50 for acetylcholinesterase (unknown origin).
The nature of data set [3]: Octanol-water partition coefficient, log P of the compound at pH 7.4 by shake flask method. The data set is classed as physicochemical. In short, it runs like this: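 Shake flask partition between octanol and PBS (pH 7.4). Mixture shaken at 37 °C overnight, then centrifuged at 2000 rpm for 20 min. Phases analysed by C18 HPLC with methanol-0.1% TEA (85:15, v/v) at 1.0 mL/min and 32 °C, detection at 322 nm. Run in triplicate, log P calculated.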

Data set [4] deals with T1, Acetylcholinesterase. The experiment in a line: Potency index, ratio of rivastigmine IC50 to compound IC50 for acetylcholinesterase (unknown origin).
Data set [5] deals with T1, Acetylcholinesterase. Description: Competitive inhibition of acetylcholinesterase (unknown origin) using acetylthiocholine iodide as substrate by Michaelis-Menten plot analysis.
Data set [6] addresses T1, Acetylcholinesterase. Description: Noncompetitive inhibition of acetylcholinesterase (unknown origin) using acetylthiocholine iodide as substrate by Michaelis-Menten plot analysis.
Compound in data set [7]: COc1cc(/C=C/C(=O)Nc2ccccc2)ccc1OCCCCCCN1CCCCC1
Description: Mixed type inhibition of acetylcholinesterase (unknown origin) assessed as Km for substrate at 0.18 uM using acetylthiocholine iodide as substrate by Michaelis-Menten plot analysis (reference value: 5.99 mM). The note with it: Homo sapiens.

Compound in data set [8]: COc1cc(/C=C/C(=O)Nc2ccccc2)ccc1OCCCCCCN1CCCCC1
The experiment in a line: Mixed type inhibition of acetylcholinesterase (unknown origin) assessed as enzyme Vmax at 0.18 uM using acetylthiocholine iodide as substrate by Michaelis-Menten plot analysis (reference value: 0.027 deltaA/min). The settings on record: Homo sapiens.

Compound in data set [9]: COc1cc(/C=C/C(=O)Nc2ccccc2)ccc1OCCCCCCN1CCCCC1
The experiment in a line: Mixed type inhibition of acetylcholinesterase (unknown origin) assessed as Km for substrate at 0.41 uM using acetylthiocholine iodide as substrate by Michaelis-Menten plot analysis (reference value: 5.99 mM). The note with it: Homo sapiens.

Compound in data set [10]: COc1cc(/C=C/C(=O)Nc2ccccc2)ccc1OCCCCCCN1CCCCC1
Description: Mixed type inhibition of acetylcholinesterase (unknown origin) assessed as Km for substrate at 0.82 uM using acetylthiocholine iodide as substrate by Michaelis-Menten plot analysis (reference value: 5.99 mM). The note with it: Homo sapiens.

Compound in data set [11]: COc1cc(/C=C/C(=O)Nc2ccccc2)ccc1OCCCCCCN1CCCCC1
Description: Mixed type inhibition of acetylcholinesterase (unknown origin) assessed as enzyme Vmax at 0.41 uM using acetylthiocholine iodide as substrate by Michaelis-Menten plot analysis (reference value: 0.027 deltaA/min). The settings on record: Homo sapiens.

Compound in data set [12]: COc1cc(/C=C/C(=O)Nc2ccccc2)ccc1OCCCCCCN1CCCCC1
Description: Mixed type inhibition of acetylcholinesterase (unknown origin) assessed as enzyme Vmax at 0.82 uM using acetylthiocholine iodide as substrate by Michaelis-Menten plot analysis (reference value: 0.027 deltaA/min). The settings on record: Homo sapiens.

One may read the IC50 as the concentration that inhibits the measured activity by half. Low readings indicate higher potency, high ones lower potency. For orientation: logD means lipophilicity at a set pH, counting ionised and neutral species. As a reminder, the Ki is a dissociation constant, usually derived from enzyme kinetics or from competition with a known ligand. Broadly, the Km is the substrate concentration at which the rate is half of its maximum.

Sequence of Cholinesterase (P06276 whole entry): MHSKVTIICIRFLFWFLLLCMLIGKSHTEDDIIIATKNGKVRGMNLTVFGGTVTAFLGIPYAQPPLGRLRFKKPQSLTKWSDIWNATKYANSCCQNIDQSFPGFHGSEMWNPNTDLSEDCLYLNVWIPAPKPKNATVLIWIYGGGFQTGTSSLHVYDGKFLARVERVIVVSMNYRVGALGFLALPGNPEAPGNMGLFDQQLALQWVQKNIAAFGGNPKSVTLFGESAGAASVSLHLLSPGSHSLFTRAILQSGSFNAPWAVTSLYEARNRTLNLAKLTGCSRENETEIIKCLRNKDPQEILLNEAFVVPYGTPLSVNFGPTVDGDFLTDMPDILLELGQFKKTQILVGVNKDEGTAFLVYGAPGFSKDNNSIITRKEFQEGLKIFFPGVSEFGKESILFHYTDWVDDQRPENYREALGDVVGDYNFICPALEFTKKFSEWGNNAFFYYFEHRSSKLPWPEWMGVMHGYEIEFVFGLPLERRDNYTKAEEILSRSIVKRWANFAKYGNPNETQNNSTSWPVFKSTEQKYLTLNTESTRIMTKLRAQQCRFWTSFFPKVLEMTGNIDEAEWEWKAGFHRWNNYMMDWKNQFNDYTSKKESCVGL

As for `COc1cc(/C=C/C(=O)Nc2ccccc2)ccc1OCCCCCCN1CCCC1`, the results for the IC50 (in data set [1]; against Acetylcholinesterase [2]; against Cholinesterase) were greater than 500000 nM, 1110 nM and 2230 nM, respectively. The results for the Ratio IC50 in the data set filed under Homo sapiens and at Acetylcholinesterase [4] were 2.01 and 9, respectively. In data set [3], this molecule displayed a logD of 1.76.

Consider `COc1cc(/C=C/C(=O)Nc2ccccc2)ccc1OCCCCCCN1CCCCC1`, for which the results for the half-inhibitory concentration (IC50) (in data set [1]; at Acetylcholinesterase [2]; against Cholinesterase) were greater than 500000 nM, 710 nM and 13000 nM, respectively. Besides, the Ratio IC50 in the data set filed under Homo sapiens worked out at 18.3; on Acetylcholinesterase [4], 15. This molecule also showed a logD in data set [3] of 1.77. Further, the inhibition constant Ki on Acetylcholinesterase [5] amounted to 480 nM; at Acetylcholinesterase [6], 920 nM.

B1: Acetylcholinesterase (Homo sapiens), P22303 (protein)
chain: MRPPQCLLHTPSLASPLLLLLLWLLGGGVGAEGREDAELLVTVRGGRLRGIRLKTPGGPVSAFLGIPFAEPPMGPRRFLPPEPKQPWSGVVDATTFQSVCYQYVDTLYPGFEGTEMWNPNRELSEDCLYLNVWTPYPRPTSPTPVLVWIYGGGFYSGASSLDVYDGRFLVQAERTVLVSMNYRVGAFGFLALPGSREAPGNVGLLDQRLALQWVQENVAAFGGDPTSVTLFGESAGAASVGMHLLSPPSRGLFHRAVLQSGAPNGPWATVGMGEARRRATQLAHLVGCPPGGTGGNDTELVACLRTRPAQVLVNHEWHVLPQESVFRFSFVPVVDGDFLSDTPEALINAGDFHGLQVLVGVVKDEGSYFLVYGAPGFSKDNESLISRAEFLAGVRVGVPQVSDLAAEAVVLHYTDWLHPEDPARLREALSDVVGDHNVVCPVAQLAGRLAAQGARVYAYVFEHRASTLSWPLWMGVPHGYEIEFIFGIPLDPSRNYTAEEKIFAQRLMRYWANFARTGDPNEPRDPKAPQWPPYTAGAQQYVSLDLRPLEVRRGLRAQACAFWNRFLPKLLSATDTLDEAERQWKAEFHRWSSYMVHWKNQFDHYSKQDRCSDL
B1: the Michaelis constant (Km) in data set [7] worked out at 6.69 mM; in data set [9], 7.71 mM; in data set [10] it was 8.85 mM. Moreover, the Vmax in [8] stood at 0.023 deltaA/min; in [11], 0.019 deltaA/min; in data set [12], 0.015 deltaA/min.

These data come from ChEMBL document CHEMBL3994591, “Novel ferulic amide derivatives with tertiary amine side chain as acetylcholinesterase and butyrylcholinesterase inhibitors: The influence of carbon spacer length, alkylamine and aromatic group” (Eur J Med Chem, 2017).
